{"source": "ChEMBL document CHEMBL1157131", "about": "“Antibiotic indole sesquiterpene alkaloid from Greenwayodendron suaveolens with a new natural product framework” (2010)", "key": {"Staphylococcus aureus [1]": {"test_system": "Staphylococcus aureus", "assay": "Antimicrobial activity against methicillin sensitive Staphylococcus aureus ATCC 25923 after 24 hrs by broth microdilution method", "format": "functional", "method_in_brief": "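Overnight culture diluted 1:100 in trypticase soy broth with 0.5% D-glucose and 3% NaCl, grown at 37 °C to OD600 0.4, then diluted 1:10. Compounds in DMSO diluted in medium, tested at a concentration series (3-6 wells per concentration); vancomycin positive control. Incubated 24 h at 37 °C; inhibition from OD600 change versus compound-free control wells.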"}, "Staphylococcus aureus [2]": {"test_system": "Staphylococcus aureus", "assay": "Antimicrobial activity against cutaneous methicillin resistant Staphylococcus aureus isolate 106 expressing virulence gene system including PVL, ACME, bsaB and Agr genes after 24 hrs by broth microdilution method", "format": "functional", "details": "isolate 106, 24 h", "method_in_brief": "(§1)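 Clinical S. aureus isolates, first recovered from patient specimens on 5% sheep blood agar, tested by CLSI broth microdilution in cation-adjusted Mueller-Hinton broth. Initial inoculum 10^6 cfu/mL. After overnight incubation at 37 °C, MIC was read as the lowest concentration preventing visible growth. Overnight starter cultures were grown in TSB from frozen glycerol stocks.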"}, "Staphylococcus aureus [3]": {"test_system": "Staphylococcus aureus", "assay": "Antimicrobial activity against clinical isolates of Staphylococcus aureus after 24 hrs by broth microdilution method"}, "Staphylococcus aureus [4]": {"test_system": "Staphylococcus aureus", "assay": "Antimicrobial activity against cutaneous methicillin resistant Staphylococcus aureus isolate 111 expressing virulence gene system including PVL, ACME, bsaB and Agr genes after 24 hrs by broth microdilution method", "format": "functional", "details": "isolate 111, 24 h", "method_in_brief": "as §1"}, "Staphylococcus aureus [5]": {"test_system": "Staphylococcus aureus", "assay": "Antimicrobial activity against invasive methicillin resistant Staphylococcus aureus isolate 186 expressing virulence gene system including PVL, bsaA and Agr genes after 24 hrs by broth microdilution method", "format": "functional", "details": "isolate 186, 24 h", "method_in_brief": "as §1"}, "Staphylococcus aureus [6]": {"test_system": "Staphylococcus aureus", "assay": "Antimicrobial activity against cutaneous methicillin resistant Staphylococcus aureus isolate 107 expressing virulence gene system including PVL, ACME, bsaB and Agr genes after 24 hrs by broth microdilution method", "format": "functional", "details": "isolate 107, 24 h", "method_in_brief": "as §1"}, "Staphylococcus aureus [7]": {"test_system": "Staphylococcus aureus", "assay": "Antimicrobial activity against cutaneous methicillin resistant Staphylococcus aureus isolate 148 expressing virulence gene system including PVL, ACME, bsaB and Agr genes after 24 hrs by broth microdilution method", "format": "functional", "details": "isolate 148, 24 h", "method_in_brief": "as §1"}, "Staphylococcus aureus [8]": {"test_system": "Staphylococcus aureus", "assay": "Antimicrobial activity against cutaneous methicillin resistant Staphylococcus aureus isolate 105 expressing virulence gene system including PVL, ACME, bsaB and Agr genes after 24 hrs by broth microdilution method", "format": "functional", "details": "isolate 105, 24 h", "method_in_brief": "as §1"}, "Staphylococcus aureus [9]": {"test_system": "Staphylococcus aureus", "assay": "Antimicrobial activity against cutaneous methicillin sensitive Staphylococcus aureus isolate 175 expressing virulence gene system including PVL, bsaB and Agr genes after 24 hrs by broth microdilution method", "format": "functional", "details": "isolate 175, 24 h", "method_in_brief": "as §1"}, "Staphylococcus aureus [10]": {"test_system": "Staphylococcus aureus", "assay": "Antimicrobial activity against cutaneous methicillin resistant Staphylococcus aureus isolate 108 expressing virulence gene system including PVL, bsaA and Agr genes after 24 hrs by broth microdilution method", "format": "functional", "details": "isolate 108, 24 h", "method_in_brief": "as §1"}, "Staphylococcus aureus [11]": {"test_system": "Staphylococcus aureus", "assay": "Antimicrobial activity against cutaneous methicillin sensitive Staphylococcus aureus isolate 109 expressing virulence gene system including PVL, bsaB and Agr genes after 24 hrs by broth microdilution method", "details": "isolate 109, 24 h"}, "Staphylococcus aureus [12]": {"test_system": "Staphylococcus aureus", "assay": "Antimicrobial activity against cutaneous methicillin resistant Staphylococcus aureus isolate 158 expressing virulence gene system including PVL, ACME, bsaB and Agr genes after 24 hrs by broth microdilution method", "format": "functional", "details": "isolate 158, 24 h", "method_in_brief": "as §1"}, "Staphylococcus aureus [13]": {"test_system": "Staphylococcus aureus", "assay": "Antimicrobial activity against invasive methicillin resistant Staphylococcus aureus isolate 194 expressing virulence gene system including PVL, ACME, bsaB and Agr genes after 24 hrs by broth microdilution method", "format": "functional", "details": "isolate 194, 24 h", "method_in_brief": "as §1"}, "Staphylococcus aureus [14]": {"test_system": "Staphylococcus aureus", "assay": "Antimicrobial activity against cutaneous methicillin resistant Staphylococcus aureus isolate 295 expressing virulence gene system bsaB and Agr genes after 24 hrs by broth microdilution method", "format": "functional", "details": "isolate 295, 24 h", "method_in_brief": "as §1"}}, "note": "Activity calls are given as the source filed them. The rule behind the calls is not given here.", "data": [{"compound": "CC(C)=C1CC[C@@H](C)[C@@](C)(Cc2c[nH]c3ccccc23)[C@@H]1CCCO", "values": [{"measurement": "MIC", "setting": "Staphylococcus aureus [1]; ATCC 25923, 24 h", "result": 19, "unit": "µg/mL"}]}, {"compound": "COC(=O)CC[C@@H]1C(=C(C)C)CC[C@@H](C)[C@@]1(C)Cc1c[nH]c2ccccc12", "values": [{"measurement": "MIC", "setting": "Staphylococcus aureus [1]", "result": "inactive"}]}, {"compound": "C[C@@H]1CCC2=C3[C@H](C[C@H](O)C2(C)C)c2[nH]c4ccccc4c2C[C@@]31C", "note": "[PENTACYCLINDOLE]", "values": [{"measurement": "MIC", "setting": "Staphylococcus aureus [2]", "result": 8, "unit": "µg/mL"}, {"measurement": "MIC90", "setting": "Staphylococcus aureus [3]", "result": 8, "unit": "µg/mL"}, {"measurement": "MIC", "setting": "Staphylococcus aureus [4]", "result": 8, "unit": "µg/mL"}, {"measurement": "MIC", "setting": "Staphylococcus aureus [1]; ATCC 25923, 24 h", "result": 4, "unit": "µg/mL"}, {"measurement": "MIC", "setting": "Staphylococcus aureus [5]", "result": 8, "unit": "µg/mL"}, {"measurement": "MIC", "setting": "Staphylococcus aureus [6]", "result": 8, "unit": "µg/mL"}, {"measurement": "MIC", "setting": "Staphylococcus aureus [7]", "result": 8, "unit": "µg/mL"}, {"measurement": "MIC", "setting": "Staphylococcus aureus [8]", "result": 8, "unit": "µg/mL"}, {"measurement": "MIC", "setting": "Staphylococcus aureus [9]", "result": 8, "unit": "µg/mL"}, {"measurement": "MIC", "setting": "Staphylococcus aureus [10]", "result": 8, "unit": "µg/mL"}, {"measurement": "MIC", "setting": "Staphylococcus aureus [11]", "result": 8, "unit": "µg/mL"}, {"measurement": "MIC", "setting": "Staphylococcus aureus [12]", "result": 8, "unit": "µg/mL"}]}, {"compound": "C[C@@H]1CC[C@@H]2C(=CC[C@H](O)C2(C)C)[C@]1(C)Cc1c[nH]c2ccccc12", "note": "[POLYALTHENOL]", "values": [{"measurement": "MIC", "setting": "Staphylococcus aureus [2]", "result": 2, "unit": "µg/mL"}, {"measurement": "MIC90", "setting": "Staphylococcus aureus [3]", "result": 4, "unit": "µg/mL"}, {"measurement": "MIC", "setting": "Staphylococcus aureus [4]", "result": 2, "unit": "µg/mL"}, {"measurement": "MIC", "setting": "Staphylococcus aureus [1]; ATCC 25923, 24 h", "result": 4, "unit": "µg/mL"}, {"measurement": "MIC", "setting": "Staphylococcus aureus [13]", "result": 2, "unit": "µg/mL"}, {"measurement": "MIC", "setting": "Staphylococcus aureus [14]", "result": 4, "unit": "µg/mL"}, {"measurement": "MIC", "setting": "Staphylococcus aureus [5]", "result": 4, "unit": "µg/mL"}, {"measurement": "MIC", "setting": "Staphylococcus aureus [6]", "result": 1, "unit": "µg/mL"}, {"measurement": "MIC", "setting": "Staphylococcus aureus [7]", "result": 2, "unit": "µg/mL"}, {"measurement": "MIC", "setting": "Staphylococcus aureus [8]", "result": 1, "unit": "µg/mL"}, {"measurement": "MIC", "setting": "Staphylococcus aureus [9]", "result": 4, "unit": "µg/mL"}, {"measurement": "MIC", "setting": "Staphylococcus aureus [10]", "result": 2, "unit": "µg/mL"}, {"measurement": "MIC", "setting": "Staphylococcus aureus [11]", "result": 1, "unit": "µg/mL"}, {"measurement": "MIC", "setting": "Staphylococcus aureus [12]", "result": 4, "unit": "µg/mL"}]}]}
